These results are taken from ChEMBL document CHEMBL1255417, “Correlation between in vitro activity of posaconazole and in vivo efficacy against Rhizopus oryzae infection in mice” (Antimicrob Agents Chemother, 2010).

The test system of assay [1] is Rhizopus arrhizus. The experiment in a line: Antifungal activity against drug-susceptible Rhizopus oryzae UTHSC 05-3132 after 24 to 48 hrs. The assay is classed as functional. Put shortly: (§1)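 Minimum fungicidal concentration taken from the broth microdilution plates. From each well with complete inhibition (optically clear), 20 ul is plated on potato dextrose agar. Plates are incubated at 35°C for 24 to 48 h. The MFC is the lowest drug concentration giving no growth.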

Assay [2] concerns Rhizopus arrhizus. The experiment in a line: Antifungal activity against drug-susceptible Rhizopus oryzae UTHSC 06-4133 after 24 to 48 hrs. The assay is classed as functional. Put shortly:
as §1

The test system of assay [3] is Rhizopus arrhizus. The experiment in a line: Antifungal activity against drug-susceptible Rhizopus oryzae UTHSC 03-299 at 5 ug by disk diffusion assay. The note with it: read-out: DIZ. It counts as functional. Put shortly:
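Neo-Sensitabs tablet diffusion on Mueller-Hinton agar, following guidelines for molds; 9 mm tablets containing 5 µg posaconazole; inhibition zone diameter measured in mm; zone breakpoints applied at 24 h.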
Background: Agar diffusion results depend on both activity and mobility in agar.

The subject of assay [4] is Rhizopus arrhizus. The experiment in a line: Antifungal activity against drug-susceptible Rhizopus oryzae UTHSC 412-546 by broth microdilution method. It counts as functional. A general note: In broth dilution the organism is exposed to a series of concentrations in liquid medium.
For assay [5], the system named is Rhizopus arrhizus. The assay is described as follows: Antifungal activity against drug-susceptible Rhizopus oryzae UTHSC 03-112 after 24 to 48 hrs. It counts as functional.
For assay [6], the system named is Rhizopus arrhizus. The assay is described as follows: Antifungal activity against drug-susceptible Rhizopus oryzae UTHSC 02-439 at 5 ug by disk diffusion assay. It counts as functional. The note with it: read-out: DIZ. In short, it runs like this:
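Neo-Sensitabs tablet diffusion on Mueller-Hinton agar, following the guidelines for molds. Tablets were 9 mm in diameter and held 5 µg of drug. The read-out was inhibition zone diameter in mm.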

In assay [7] the test system is Rhizopus arrhizus. The assay is described as follows: Antifungal activity against drug-susceptible Rhizopus oryzae UTHSC 06-2457 at 5 ug by disk diffusion assay. The assay is classed as functional. The conditions noted are these: read-out: DIZ. In short, it runs like this:
(§2)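 Neo-Sensitabs tablet diffusion on Mueller-Hinton agar, run per the mould guidelines. Tablets are 9 mm in diameter and carry 5 ug posaconazole. The read-out is the inhibition zone diameter in mm.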

For assay [8], the system named is Rhizopus arrhizus. The experiment in a line: Antifungal activity against drug-susceptible Rhizopus oryzae UTHSC 04-1220 by broth microdilution method. It counts as functional. Put shortly: (§3)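 CLSI broth microdilution for filamentous fungi (M38-A2); MIC recorded in µg/ml against clinical isolates; breakpoints applied at 24 h.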
The subject of assay [9] is Rhizopus arrhizus. The assay is described as follows: Antifungal activity against drug-susceptible Rhizopus oryzae UTHSC 05-1817 by broth microdilution method. The assay is classed as functional. Put shortly: as §3
Assay [10] relates to Rhizopus arrhizus. The assay is described as follows: Antifungal activity against drug-susceptible Rhizopus oryzae UTHSC 05-1502 by broth microdilution method. It counts as functional. In short, it runs like this:
as §3

For assay [11], the system named is Rhizopus arrhizus. The assay is described as follows: Antifungal activity against drug-susceptible Rhizopus oryzae UTHSC 06-2457 by broth microdilution method. It counts as functional. Put shortly: (§4)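 Posaconazole MIC in ug/ml, determined by broth microdilution following the CLSI guidelines for moulds (M38-A2).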
In assay [12] the test system is Rhizopus arrhizus. The experiment in a line: Antifungal activity against drug-susceptible Rhizopus oryzae UTHSC 03-299 by broth microdilution method. It counts as functional. In short, it runs like this: as §3
In assay [13] the test system is Rhizopus arrhizus. The assay is described as follows: Antifungal activity against drug-susceptible Rhizopus oryzae UTHSC 06-1080 by broth microdilution method. The assay is classed as functional. In short, it runs like this: as §4
The test system of assay [14] is Rhizopus arrhizus. The experiment in a line: Antifungal activity against drug-susceptible Rhizopus oryzae UTHSC 04-1241 by broth microdilution method. It counts as functional. Put shortly: as §3
The subject of assay [15] is Rhizopus arrhizus. The assay is described as follows: Antifungal activity against drug-susceptible Rhizopus oryzae UTHSC 412-546 after 24 to 48 hrs. The assay is classed as functional.
The test system of assay [16] is Rhizopus arrhizus. The assay is described as follows: Antifungal activity against drug-susceptible Rhizopus oryzae UTHSC 06-329 at 5 ug by disk diffusion assay. The assay is classed as functional. The note with it: read-out: DIZ. Put shortly:
as §2

Assay [17] has as its system Rhizopus arrhizus. The experiment in a line: Antifungal activity against drug-intermediate Rhizopus oryzae UTHSC 07-365 infected in OF1 mouse assessed as reduction in kidney fungal load at 10-30 mg/kg, po bid treated 24 hrs after fungal infection. It counts as functional, organism-based. In short, it runs like this: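 Tissue burden in immunosuppressed male OF1 mice, using cyclophosphamide 200 mg/kg i.p. plus 5-fluorouracil 150 mg/kg i.v. on day −1. Mice received 2 × 10^4 CFU i.v. by tail vein, then oral gavage at 10, 20 or 30 mg/kg BID from 24 h post-challenge, with ceftazidime cover; untreated controls. Groups of 10 were killed on day 4. Kidneys and brains were homogenized in 2 ml saline, serially diluted 10-fold, plated on PDA and counted after 24 h at 35°C.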

Assay [18] deals with Rhizopus arrhizus. The experiment in a line: Antifungal activity against drug-susceptible Rhizopus oryzae UTHSC 06-434 after 24 to 48 hrs. The assay is classed as functional. Put shortly: as §1
In assay [19] the test system is Rhizopus arrhizus. The assay is described as follows: Antifungal activity against drug-intermediate Rhizopus oryzae UTHSC 07-365 by broth microdilution method. The assay is classed as functional. Put shortly:
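Broth microdilution MIC in µg/ml, run per the CLSI (formerly NCCLS) guideline for filamentous fungi, M38-A2.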

Assay [20] relates to Rhizopus arrhizus. The assay is described as follows: Antifungal activity against drug-intermediate Rhizopus oryzae UTHSC 05-114 after 24 to 48 hrs. It counts as functional.
For assay [21], the system named is Rhizopus arrhizus. The assay is described as follows: Antifungal activity against drug-susceptible Rhizopus oryzae UTHSC 06-4035 at 5 ug by disk diffusion assay. The assay is classed as functional. The note with it: read-out: DIZ. Put shortly: as §2
Assay [22] has as its system Rhizopus arrhizus. The assay is described as follows: Antifungal activity against drug-susceptible Rhizopus oryzae UTHSC 03-2970 after 24 to 48 hrs. The assay is classed as functional.
Assay [23] relates to Rhizopus arrhizus. The experiment in a line: Antifungal activity against drug-susceptible Rhizopus oryzae UTHSC 06-2374 after 24 to 48 hrs. The assay is classed as functional. In short, it runs like this: as §1

Each structure is given as a SMILES string. ≈ marks a conversion by molar mass, not a printed value. Calls of active or inactive are those of the source. The rule behind the calls is not given here.

With `CC[C@@H]([C@H](C)O)n1ncn(-c2ccc(N3CCN(c4ccc(OC[C@@H]5CO[C@@](Cn6cncn6)(c6ccc(F)cc6F)C5)cc4)CC3)cc2)c1=O` [POSACONAZOLE], the MFC (usually the lowest tested concentration that kills the fungus rather than only halting it) against Rhizopus arrhizus [1] was found to be 0.5 µg/mL (≈ 0.713 µM); against Rhizopus arrhizus [2], 1 µg/mL (≈ 1.43 µM); against Rhizopus arrhizus [5] it was 1 µg/mL (≈ 1.43 µM); with Rhizopus arrhizus [15], 8 µg/mL (≈ 11.4 µM); against Rhizopus arrhizus [18], 1 µg/mL (≈ 1.43 µM); against Rhizopus arrhizus [20] it was 16 µg/mL (≈ 22.8 µM). The figures for the minimum fungicidal concentration (MFC) against Rhizopus arrhizus [22] and in the assay with Rhizopus arrhizus [23] were 4 µg/mL (≈ 5.71 µM) and 1 µg/mL (≈ 1.43 µM), respectively. For the same compound, the zone of inhibition at 5 µg/disc was 15 mm in the assay on Rhizopus arrhizus [3]; 22 mm in the assay with Rhizopus arrhizus [6]; 14 mm in the assay with Rhizopus arrhizus [7]; 20 mm with Rhizopus arrhizus [16]; 17 mm with Rhizopus arrhizus [21]. Moreover, the MIC (usually the least concentration at which growth counts as inhibited) was 1 µg/mL (≈ 1.43 µM) with Rhizopus arrhizus [4]; 0.5 µg/mL (≈ 0.713 µM) against Rhizopus arrhizus [8]; 0.25 µg/mL (≈ 0.357 µM) in the assay on Rhizopus arrhizus [9]; 0.5 µg/mL (≈ 0.713 µM) in the assay on Rhizopus arrhizus [10]; 1 µg/mL (≈ 1.43 µM) against Rhizopus arrhizus [11]; 1 µg/mL (≈ 1.43 µM) against Rhizopus arrhizus [12]. Besides, the results for the MIC in the assay on Rhizopus arrhizus [13], in the assay on Rhizopus arrhizus [14] and in the assay with Rhizopus arrhizus [19] were 1 µg/mL (≈ 1.43 µM), 0.5 µg/mL (≈ 0.713 µM) and 2 µg/mL (≈ 2.85 µM), respectively. Also, in the assay with Rhizopus arrhizus [17], the outcome was Active.
